Reference: ChEMBL document CHEMBL4765317, “Novel bacterial topoisomerase inhibitors derived from isomannide” (Eur J Med Chem, 2020)
pIC50: −log10 of the molar value. Values after ≈ are worked out from the molar mass of the structure shown.

Columns and labels:
Staphylococcus aureus [1] = experiment: Antibacterial activity against Staphylococcus aureus ATCC 29213 assessed as reduction in bacterial growth by CLSI based broth microdilution method; type: functional
Staphylococcus aureus [2] = experiment: Antibacterial activity against Staphylococcus aureus USA300 assessed as reduction in bacterial growth by CLSI based broth microdilution method; type: functional
Staphylococcus aureus [3] = experiment: Antibacterial activity against cystic fibrosis patient isolate Staphylococcus aureus assessed as reduction in bacterial growth by CLSI based broth microdilution method; type: functional
[4] = target: Voltage-gated inwardly rectifying potassium channel KCNH2 (Homo sapiens, UniProt Q12809); experiment: Inhibition of human ERG
Sequence of Voltage-gated inwardly rectifying potassium channel KCNH2 (Q12809 whole entry): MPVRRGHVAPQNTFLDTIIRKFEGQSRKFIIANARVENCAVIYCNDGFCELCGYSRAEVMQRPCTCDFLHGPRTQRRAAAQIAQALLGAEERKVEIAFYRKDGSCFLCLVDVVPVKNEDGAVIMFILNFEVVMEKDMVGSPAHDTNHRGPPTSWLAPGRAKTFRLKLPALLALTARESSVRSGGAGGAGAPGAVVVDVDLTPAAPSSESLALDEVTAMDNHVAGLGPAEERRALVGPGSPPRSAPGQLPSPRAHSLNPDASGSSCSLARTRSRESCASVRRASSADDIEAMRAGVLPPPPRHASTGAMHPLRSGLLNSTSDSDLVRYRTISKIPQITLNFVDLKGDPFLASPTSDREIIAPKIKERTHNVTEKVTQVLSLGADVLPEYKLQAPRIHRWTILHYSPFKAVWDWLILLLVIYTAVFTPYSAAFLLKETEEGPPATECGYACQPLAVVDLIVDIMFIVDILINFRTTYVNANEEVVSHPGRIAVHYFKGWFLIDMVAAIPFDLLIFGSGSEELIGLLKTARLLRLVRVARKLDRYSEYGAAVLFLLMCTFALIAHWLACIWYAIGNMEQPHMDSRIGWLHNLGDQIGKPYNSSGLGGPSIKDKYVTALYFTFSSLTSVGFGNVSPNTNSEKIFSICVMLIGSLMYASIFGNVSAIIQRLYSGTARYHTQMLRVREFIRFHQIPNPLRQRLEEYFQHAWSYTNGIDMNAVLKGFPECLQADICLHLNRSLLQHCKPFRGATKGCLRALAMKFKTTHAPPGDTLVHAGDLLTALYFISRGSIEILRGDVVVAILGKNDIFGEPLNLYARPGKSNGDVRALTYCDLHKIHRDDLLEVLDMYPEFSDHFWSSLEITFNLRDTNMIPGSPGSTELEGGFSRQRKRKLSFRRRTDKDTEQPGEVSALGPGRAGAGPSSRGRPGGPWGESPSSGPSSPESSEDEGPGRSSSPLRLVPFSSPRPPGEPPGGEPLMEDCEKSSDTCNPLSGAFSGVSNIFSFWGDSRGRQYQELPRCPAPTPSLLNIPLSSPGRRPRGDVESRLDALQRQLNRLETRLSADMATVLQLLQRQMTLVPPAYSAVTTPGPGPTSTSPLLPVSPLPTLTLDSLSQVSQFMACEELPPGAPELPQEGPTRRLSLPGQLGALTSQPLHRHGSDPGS

[5] = Inhibition of Staphylococcus aureus topoisomerase IV using kDNA as substrate incubated for 30 mins by gel electrophoresis analysis; settings: for pIC50: read-out: IC50
Staphylococcus aureus [6] = experiment: Selectivity index, ratio of IC50 for inhibition of Staphylococcus aureus topoisomerase IV to IC50 for inhibition of Staphylococcus aureus DNA gyrase
In short: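 Ratio of S. aureus TopoIV IC50 to S. aureus DNA gyrase IC50, both from gel-based assays. TopoIV read-out was inhibition of decatenation; gyrase read-out was inhibition of supercoiling.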

Staphylococcus aureus [7] = experiment: Antibacterial activity against Staphylococcus aureus 3527 assessed as reduction in bacterial growth by CLSI based broth microdilution method; type: functional
In short: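 Host is a multidrug-resistant MRSA clinical isolate (formerly 1095), the parent of an isogenic D83N gyrase mutant. MIC was read by CLSI broth microdilution and reported in µg/mL.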

Staphylococcus aureus [8] = experiment: Antibacterial activity against Staphylococcus aureus harboring DNA gyrase D83N mutant assessed as reduction in bacterial growth by CLSI based broth microdilution method; type: functional
In short: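 MIC against an isogenic NBTI-resistant daughter strain carrying a D83N substitution in DNA gyrase, originally selected under NBTI pressure from multidrug-resistant MRSA isolate 3527. CLSI broth microdilution was used, with values in µg/mL.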

Staphylococcus aureus [9] = experiment: Selectivity index, fold shift in MIC between parent and mutant; type: functional
In short: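 MICs by CLSI broth microdilution in µg/mL against multidrug-resistant MRSA isolate 3527 (formerly 1095) and its isogenic NBTI-resistant daughter strain carrying a gyrase D83N substitution. Value is the fold shift in MIC between parent and mutant.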

[10] = Inhibition of Staphylococcus aureus DNA gyrase using relaxed pBR322 DNA as substrate incubated for 30 mins by agarose gel electrophoresis method
Staphylococcus aureus [11] = experiment: Antibacterial activity against methicillin-resistant Staphylococcus aureus DRL-3161 assessed as reduction in bacterial growth by CLSI based broth microdilution method; type: functional
Streptococcus pyogenes = experiment: Antibacterial activity against Streptococcus pyogenes LSI-1235 assessed as reduction in bacterial growth by CLSI based broth microdilution method; type: functional
Streptococcus pneumoniae [12] = experiment: Antibacterial activity against penicillin-susceptible Streptococcus pneumoniae LSI-4234 assessed as reduction in bacterial growth by CLSI based broth microdilution method; type: functional
Streptococcus pneumoniae [13] = experiment: Antibacterial activity against penicillin-resistant Streptococcus pneumoniae LSI-4246 assessed as reduction in bacterial growth by CLSI based broth microdilution method; type: functional
Enterococcus faecium [14] = experiment: Antibacterial activity against Vancomycin-susceptible Enterococcus faecium DRL-4193 assessed as reduction in bacterial growth by CLSI based broth microdilution method; type: functional
Enterococcus faecium [15] = experiment: Antibacterial activity against Vancomycin-resistant Enterococcus faecium LSI-3340 assessed as reduction in bacterial growth by CLSI based broth microdilution method; type: functional
Enterococcus faecalis = experiment: Antibacterial activity against Enterococcus faecalis ATCC 29212 assessed as reduction in bacterial growth by CLSI based broth microdilution method; type: functional

## COc1ccc2nccc(CC[C@@]3(O)CO[C@@H]4[C@@H](NCc5ccccc5)CO[C@@H]43)c2c1
Staphylococcus aureus [1]
  MIC: > 8 µg/mL
Staphylococcus aureus [2]
  MIC: > 8 µg/mL
Staphylococcus aureus [3]
  MIC: > 8 µg/mL

## COc1ccc2nccc(CC[C@@]3(O)CO[C@@H]4[C@@H](NCc5ccc6c(c5)OCCO6)CO[C@@H]43)c2c1
Staphylococcus aureus [1]
  MIC: 16 µg/mL (≈ 33.4 µM)
Staphylococcus aureus [2]
  MIC: 16 µg/mL (≈ 33.4 µM)
Staphylococcus aureus [3]
  MIC: 16 µg/mL (≈ 33.4 µM)

## COc1ccc2ncc(F)c(CC[C@H]3OC[C@H](NCc4cc5c(cn4)OCCO5)CO3)c2n1
[4]
  pIC50: 4.82

## COc1ccc2nccc(CC[C@@]3(O)CO[C@@H]4[C@@H](NCc5ccc(C)cc5)CO[C@@H]43)c2c1
Staphylococcus aureus [1]
  MIC: > 8 µg/mL
Staphylococcus aureus [2]
  MIC: > 8 µg/mL
Staphylococcus aureus [3]
  MIC: > 8 µg/mL

## COc1ccc2ncc(F)c(CC[C@H]3OC[C@H](NCc4ccc(Cl)c(Cl)c4)CO3)c2n1
[4]
  pIC50: 5.10

## COc1ccc2ncc(F)c(CC[C@@]3(O)CO[C@@H]4[C@@H](NCc5ccc6c(c5)OCCO6)CO[C@@H]43)c2n1
Staphylococcus aureus [1]
  MIC: 0.5 µg/mL (≈ 1 µM)
Staphylococcus aureus [2]
  MIC: 1 µg/mL (≈ 2.01 µM)
Staphylococcus aureus [3]
  MIC: 1 µg/mL (≈ 2.01 µM)
[5]
  pIC50: 5.59
Staphylococcus aureus [6]
  Ratio IC50: 13
Staphylococcus aureus [7]
  MIC: 1 µg/mL (≈ 2.01 µM)
Staphylococcus aureus [8]
  MIC: 4 µg/mL (≈ 8.04 µM)
Staphylococcus aureus [9]
  Ratio: 4
[4]
  pIC50: 4.70
[10]
  pIC50: 6.70

## COc1ccc2ncc(F)c(CC[C@]3(O)CC[C@H](NCc4ccc5c(c4)OCCO5)CC3)c2n1
[4]
  pIC50: 5.64

## COc1ccc2ncc(F)c(CC[C@@]3(O)CO[C@@H]4[C@@H](NCc5ccc6c(n5)NC(=O)CO6)CO[C@@H]43)c2n1
Staphylococcus aureus [1]
  MIC: 2 µg/mL (≈ 3.91 µM)
Staphylococcus aureus [2]
  MIC: 1 µg/mL (≈ 1.95 µM)
Staphylococcus aureus [3]
  MIC: 2 µg/mL (≈ 3.91 µM)
[5]
  IC50: Not Active
Staphylococcus aureus [7]
  MIC: 1 µg/mL (≈ 1.95 µM)
Staphylococcus aureus [8]
  MIC: 8 µg/mL (≈ 15.6 µM)
Staphylococcus aureus [9]
  Ratio: 8
[4]
  pIC50: 4.92
[10]
  pIC50: 6.27

## COc1ccc2ncc(F)c(CC[C@@]3(O)CO[C@@H]4[C@@H](NCc5ccc(Cl)c(Cl)c5)CO[C@@H]43)c2n1
Staphylococcus aureus [1]
  MIC: ≤ 0.25 µg/mL
Staphylococcus aureus [2]
  MIC: 0.5 µg/mL (≈ 0.984 µM)
Staphylococcus aureus [3]
  MIC: 0.5 µg/mL (≈ 0.984 µM)
[5]
  pIC50: 5.54
Staphylococcus aureus [7]
  MIC: 0.25 µg/mL (≈ 0.492 µM)
Staphylococcus aureus [8]
  MIC: 4 µg/mL (≈ 7.87 µM)
[10]
  pIC50: 6.70

## COc1ccc2ncc(F)c(CC[C@]3(O)CC[C@H](NCc4ccc(Cl)c(Cl)c4)CC3)c2n1
[4]
  pIC50: 5.42

## COc1ccc2ncc(F)c(CC[C@]3(O)CC[C@@H](NCc4ccc5c(c4)OCCO5)CC3)c2n1
[4]
  pIC50: 5.66

## COc1ccc2ncc(F)c(CC[C@H]3OC[C@H](NCc4ccc5c(c4)OCCO5)CO3)c2n1
Staphylococcus aureus [1]
  MIC: < 0.25 µg/mL
Staphylococcus aureus [2]
  MIC: 0.125 µg/mL (≈ 0.274 µM)
Staphylococcus aureus [3]
  MIC: 0.25 µg/mL (≈ 0.549 µM)
Staphylococcus aureus [11]
  MIC: ≤ 0.06 µg/mL
Streptococcus pyogenes
  MIC: ≤ 0.06 µg/mL
Streptococcus pneumoniae [12]
  MIC: 0.25 µg/mL (≈ 0.549 µM)
Streptococcus pneumoniae [13]
  MIC: ≤ 0.06 µg/mL
Enterococcus faecium [14]
  MIC: 0.12 µg/mL (≈ 0.263 µM)
Enterococcus faecium [15]
  MIC: 0.12 µg/mL (≈ 0.263 µM)
Enterococcus faecalis
  MIC: 0.5 µg/mL (≈ 1.1 µM)
[5]
  pIC50: 6.00
Staphylococcus aureus [6]
  Ratio IC50: 33
Staphylococcus aureus [7]
  MIC: ≤ 0.25 µg/mL
Staphylococcus aureus [8]
  MIC: 4 µg/mL (≈ 8.78 µM)
Staphylococcus aureus [9]
  Ratio: > 16
[4]
  pIC50: 5.10
[10]
  pIC50: 7.52

## COc1ccc2ncc(F)c(CC[C@@]3(O)CO[C@@H]4[C@@H](NCc5ccc(C)cc5)CO[C@@H]43)c2n1
Staphylococcus aureus [1]
  MIC: 1 µg/mL (≈ 2.21 µM)
Staphylococcus aureus [2]
  MIC: 2 µg/mL (≈ 4.41 µM)
Staphylococcus aureus [3]
  MIC: 2 µg/mL (≈ 4.41 µM)
[5]
  pIC50: 5.12
Staphylococcus aureus [6]
  Ratio IC50: 42
Staphylococcus aureus [7]
  MIC: 2 µg/mL (≈ 4.41 µM)
Staphylococcus aureus [8]
  MIC: 16 µg/mL (≈ 35.3 µM)
Staphylococcus aureus [9]
  Ratio: 8
[10]
  pIC50: 6.74
